Measurements published in ChEMBL document CHEMBL1158482, “Dopamine D2, D3, and D4 selective phenylpiperazines as molecular probes to explore the origins of subtype specific receptor binding” (J Med Chem, 2009).

Columns and labels:
Assay type in all cases: cell-based
D(4) dopamine receptor [1] = target: T1, D(4) dopamine receptor (Homo sapiens, UniProt P21917); test: Displacement of [3H]spiperone from wild type human cloned dopamine D4 receptor expressed in HEK293 cells
T1 sequence (P21917 whole entry): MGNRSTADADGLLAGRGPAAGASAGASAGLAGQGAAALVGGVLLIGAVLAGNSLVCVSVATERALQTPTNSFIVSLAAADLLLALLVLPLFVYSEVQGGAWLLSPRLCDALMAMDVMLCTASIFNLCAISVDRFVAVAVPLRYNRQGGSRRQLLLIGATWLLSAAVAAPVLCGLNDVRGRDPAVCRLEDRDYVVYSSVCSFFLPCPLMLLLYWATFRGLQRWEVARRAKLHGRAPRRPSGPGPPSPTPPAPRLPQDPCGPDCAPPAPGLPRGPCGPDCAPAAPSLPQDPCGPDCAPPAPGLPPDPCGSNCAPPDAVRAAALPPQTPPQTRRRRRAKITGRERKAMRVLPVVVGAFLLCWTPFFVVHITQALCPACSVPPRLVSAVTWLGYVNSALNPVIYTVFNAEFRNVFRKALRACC

HEK293 [2] = test: Selectivity ratio of Ki for human cloned dopamine D2L receptor D3.32E mutant to Ki for wild type human cloned dopamine D2L receptor expressed in HEK293 cells
Procedure, shortened: (§1)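 Wild-type or mutant receptor cDNA transiently transfected into HEK-293 cells, which were grown in MEM with 10% FBS at 37 °C and 5% CO2 and harvested 48 h after transfection. Membranes were homogenised and pelleted at 50000g. Competition against [3H]spiperone (0.1-0.7 nM final) used 20-200 μg/mL protein. Ki was derived from EC50, 2-18 independent experiments in triplicate. Ratios are mutant Ki over wild-type Ki.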

HEK293 [3] = test: Selectivity ratio of Ki for human cloned dopamine D2L receptor V2.61F mutant to Ki for wild type human cloned dopamine D2L receptor expressed in HEK293 cells; procedure, shortened: as §1
HEK293 [4] = test: Selectivity ratio of Ki for human cloned dopamine D2L receptor L2.64F mutant to Ki for wild type human cloned dopamine D2L receptor expressed in HEK293 cells; procedure, shortened: as §1
HEK293 [5] = test: Selectivity ratio of Ki for human cloned dopamine D2L receptor FV3.28,3.29LM mutant to Ki for wild type human cloned dopamine D2L receptor expressed in HEK293 cells; procedure, shortened: as §1
HEK293 [6] = test: Selectivity ratio of Ki for human cloned dopamine D2L receptor V2.61F/FV3.28,3.29LM mutant to Ki for wild type human cloned dopamine D2L receptor expressed in HEK293 cells; procedure, shortened: as §1
HEK293 [7] = test: Selectivity ratio of Ki for human cloned dopamine D2L receptor E181V/I183S mutant to Ki for wild type human cloned dopamine D2L receptor expressed in HEK293 cells; procedure, shortened: as §1
HEK293 [8] = test: Selectivity ratio of Ki for human cloned dopamine D2L receptor H6.55A mutant to Ki for wild type human cloned dopamine D2L receptor expressed in HEK293 cells; procedure, shortened: as §1
HEK293 [9] = test: Selectivity ratio of Ki for human cloned dopamine D2L receptor H6.55F mutant to Ki for wild type human cloned dopamine D2L receptor expressed in HEK293 cells; procedure, shortened: as §1
HEK293 [10] = test: Selectivity ratio of Ki for human cloned dopamine D3 receptor D3.32E mutant to Ki for wild type human cloned dopamine D3 receptor expressed in HEK293 cells; procedure, shortened: as §1
HEK293 [11] = test: Selectivity ratio of Ki for human cloned dopamine D3 receptor V2.61F mutant to Ki for wild type human cloned dopamine D3 receptor expressed in HEK293 cells; procedure, shortened: as §1
HEK293 [12] = test: Selectivity ratio of Ki for human cloned dopamine D3 receptor L2.64F mutant to Ki for wild type human cloned dopamine D3 receptor expressed in HEK293 cells; procedure, shortened: as §1
HEK293 [13] = test: Selectivity ratio of Ki for human cloned dopamine D3 receptor FV3.28,3.29LM mutant to Ki for wild type human cloned dopamine D3 receptor expressed in HEK293 cells; procedure, shortened: as §1
HEK293 [14] = test: Selectivity ratio of Ki for human cloned dopamine D3 receptor V2.61F/FV3.28,3.29LM mutant to Ki for wild type human cloned dopamine D3 receptor expressed in HEK293 cells; procedure, shortened: as §1
HEK293 [15] = test: Selectivity ratio of Ki for human cloned dopamine D3 receptor V180E/S182I mutant to Ki for wild type human cloned dopamine D3 receptor expressed in HEK293 cells; procedure, shortened: as §1
HEK293 [16] = test: Selectivity ratio of Ki for human cloned dopamine D3 receptor H6.55A mutant to Ki for wild type human cloned dopamine D3 receptor expressed in HEK293 cells; procedure, shortened: as §1
CHO [17] = test: Selectivity ratio of Ki for human cloned dopamine D2L receptor to Ki for human cloned dopamine D3 receptor expressed in CHO cells
CHO [18] = test: Selectivity ratio of Ki for human cloned dopamine D2L receptor to Ki for human cloned dopamine D4 receptor expressed in CHO cells
D(2) dopamine receptor [19] = target: T2, D(2) dopamine receptor (Homo sapiens, UniProt P14416); test: Displacement of [3H]spiperone from wild type human cloned dopamine D2L receptor expressed in HEK293 cells
T2 sequence (P14416 whole entry): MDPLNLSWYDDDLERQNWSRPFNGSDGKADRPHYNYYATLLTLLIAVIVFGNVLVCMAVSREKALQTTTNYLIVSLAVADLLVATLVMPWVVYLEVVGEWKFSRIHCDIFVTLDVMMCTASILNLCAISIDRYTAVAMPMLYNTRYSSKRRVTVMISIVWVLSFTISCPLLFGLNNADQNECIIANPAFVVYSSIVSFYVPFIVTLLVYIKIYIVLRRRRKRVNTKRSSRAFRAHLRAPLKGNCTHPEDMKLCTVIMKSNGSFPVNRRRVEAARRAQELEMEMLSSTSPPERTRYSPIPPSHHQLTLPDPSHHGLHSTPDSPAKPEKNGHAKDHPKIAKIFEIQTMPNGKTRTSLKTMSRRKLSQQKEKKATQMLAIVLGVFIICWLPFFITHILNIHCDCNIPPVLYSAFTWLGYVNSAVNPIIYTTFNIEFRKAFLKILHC

[20] = Displacement of [3H]spiperone from human cloned dopamine D2L receptor D3.32E mutant expressed in HEK293 cells
Procedure, shortened: (§2)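 Wild-type or mutant receptor cDNA transiently transfected into HEK-293 cells (CaHPO4 or TransIT-293), grown in MEM with 10% FBS at 37 °C, 5% CO2, harvested 48 h post-transfection. Membranes prepared by homogenization and spin at 50000g.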

[21] = Displacement of [3H]spiperone from human cloned dopamine D2L receptor V2.61F mutant expressed in HEK293 cells; procedure, shortened: as §2
[22] = Displacement of [3H]spiperone from human cloned dopamine D2L receptor L2.64F mutant expressed in HEK293 cells; procedure, shortened: as §2
[23] = Displacement of [3H]spiperone from human cloned dopamine D2L receptor FV3.28,3.29LM mutant expressed in HEK293 cells; procedure, shortened: as §2
[24] = Displacement of [3H]spiperone from human cloned dopamine D2L receptor V2.61F/FV3.28,3.29LM mutant expressed in HEK293 cells; procedure, shortened: as §2
D(2) dopamine receptor [25] = target: D(2) dopamine receptor (Homo sapiens, UniProt P14416, E181V/I183S); test: Displacement of [3H]spiperone from human cloned dopamine D2L receptor E181V/I183S mutant expressed in HEK293 cells; procedure, shortened: as §1
Sequence of D(2) dopamine receptor (Homo sapiens, UniProt P14416, E181V/I183S) (P14416 whole entry E181V/I183S): as the sequence (P14416 whole entry) above, with E181V, I183S counted along it

[26] = Displacement of [3H]spiperone from human cloned dopamine D2L receptor H6.55A mutant expressed in HEK293 cells; procedure, shortened: as §2
[27] = Displacement of [3H]spiperone from human cloned dopamine D2L receptor H6.55F mutant expressed in HEK293 cells; procedure, shortened: as §2
D(3) dopamine receptor [28] = target: T3, D(3) dopamine receptor (Homo sapiens, UniProt P35462); test: Displacement of [3H]spiperone from wild type human cloned dopamine D3 receptor expressed in HEK293 cells
T3 sequence (P35462 whole entry): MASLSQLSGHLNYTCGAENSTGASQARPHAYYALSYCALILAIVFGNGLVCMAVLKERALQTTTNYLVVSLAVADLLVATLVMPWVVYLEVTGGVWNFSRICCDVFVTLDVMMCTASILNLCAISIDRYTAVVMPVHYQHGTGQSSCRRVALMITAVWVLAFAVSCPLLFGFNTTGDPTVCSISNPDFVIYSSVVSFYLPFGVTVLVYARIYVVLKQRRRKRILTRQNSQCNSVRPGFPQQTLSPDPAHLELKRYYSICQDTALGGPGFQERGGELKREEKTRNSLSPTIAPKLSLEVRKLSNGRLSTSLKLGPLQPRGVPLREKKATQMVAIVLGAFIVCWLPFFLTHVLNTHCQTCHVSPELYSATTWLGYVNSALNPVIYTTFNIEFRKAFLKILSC

D(3) dopamine receptor [29] = target: D(3) dopamine receptor (Homo sapiens, UniProt P35462, D110E); test: Displacement of [3H]spiperone from human cloned dopamine D3 receptor D3.32E mutant expressed in HEK293 cells
Sequence of D(3) dopamine receptor (Homo sapiens, UniProt P35462, D110E) (P35462 as listed by the source D110E): as the sequence (P35462 whole entry) above, with G9S, D110E counted along it

D(3) dopamine receptor [30] = target: D(3) dopamine receptor (Homo sapiens, UniProt P35462, V87F); test: Displacement of [3H]spiperone from human cloned dopamine D3 receptor V2.61F mutant expressed in HEK293 cells
Sequence of D(3) dopamine receptor (Homo sapiens, UniProt P35462, V87F) (P35462 as listed by the source V87F): as the sequence (P35462 whole entry) above, with G9S, V87F counted along it

D(3) dopamine receptor [31] = target: T3, D(3) dopamine receptor; test: Displacement of [3H]spiperone from human cloned dopamine D3 receptor L2.64F mutant expressed in HEK293 cells
D(3) dopamine receptor [32] = target: T3, D(3) dopamine receptor; test: Displacement of [3H]spiperone from human cloned dopamine D3 receptor FV3.28,3.29LM mutant expressed in HEK293 cells
D(3) dopamine receptor [33] = target: D(3) dopamine receptor (Homo sapiens, UniProt P35462, F106L/V107M/V87F); test: Displacement of [3H]spiperone from human cloned dopamine D3 receptor V2.61F/FV3.28,3.29LM mutant expressed in HEK293 cells
Sequence of D(3) dopamine receptor (Homo sapiens, UniProt P35462, F106L/V107M/V87F) (P35462 as listed by the source V87F/F106L/V107M): as the sequence (P35462 whole entry) above, with G9S, V87F, F106L, V107M counted along it

D(3) dopamine receptor [34] = target: D(3) dopamine receptor (Homo sapiens, UniProt P35462, S182I/V180E); test: Displacement of [3H]spiperone from human cloned dopamine D3 receptor V180E/S182I mutant expressed in HEK293 cells
Sequence of D(3) dopamine receptor (Homo sapiens, UniProt P35462, S182I/V180E) (P35462 as listed by the source V180E/S182I): as the sequence (P35462 whole entry) above, with G9S, V180E, S182I counted along it

D(3) dopamine receptor [35] = target: D(3) dopamine receptor (Homo sapiens, UniProt P35462, H349A); test: Displacement of [3H]spiperone from human cloned dopamine D3 receptor H6.55A mutant expressed in HEK293 cells
Sequence of D(3) dopamine receptor (Homo sapiens, UniProt P35462, H349A) (P35462 as listed by the source H349A): as the sequence (P35462 whole entry) above, with G9S, H349A counted along it

D(2) dopamine receptor [36] = target: T2, D(2) dopamine receptor; test: Displacement of [3H]spiperone from human cloned dopamine D2L receptor expressed in CHO cells
D(3) dopamine receptor [37] = target: T3, D(3) dopamine receptor; test: Displacement of [3H]spiperone from human cloned dopamine D3 receptor expressed in CHO cells
D(4) dopamine receptor [38] = target: T1, D(4) dopamine receptor; test: Displacement of [3H]spiperone from human cloned dopamine D4 receptor expressed in CHO cells
Procedure, shortened: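 Membranes from CHO cells stably expressing human D4 (Bmax 700-1800 fmol/mg). Curves fit by nonlinear regression, sigmoid model giving IC50 and slope; Ki ± SEM from 2-9 experiments in triplicate.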

Row | Structure (SMILES) | Ratio Ki (HEK293 [3]) | Ratio Ki (HEK293 [5]) | Ratio Ki (HEK293 [6]) | Ratio Ki (HEK293 [8]) | Ratio Ki (HEK293 [13]) | Ratio Ki (HEK293 [14]) | Ratio Ki (CHO [17]) | Ratio Ki (CHO [18]) | Ki (D(2) dopamine receptor [19]) [nM] | Ki [20] [nM] | Ki [21] [nM] | Ki [22] [nM] | Ki [23] [nM] | Ki [24] [nM] | Ki [26] [nM] | Ki [27] [nM] | Ki (D(3) dopamine receptor [28]) [nM] | Ki (D(3) dopamine receptor [30]) [nM] | Ki (D(3) dopamine receptor [32]) [nM] | Ki (D(3) dopamine receptor [33]) [nM] | also measured
1 | Clc1ccc(N2CCN(Cc3cc4ccccn4n3)CC2)cc1 | 0.53 | 0.13 | 0.03 | 0.14 | 0.09 | 0.009 | 0.64 | 1500 | 2300 | 5100 | 1200 | 2000 | 300 | 66 | 320 | 1600 | 8300 | 9200 | 730 | 76 | Ki (D(4) dopamine receptor [1]): 6.8 nM; Ratio Ki (HEK293 [2]): 2.2; Ratio Ki (HEK293 [4]): 0.89; Ratio Ki (HEK293 [7]): 19; Ratio Ki (HEK293 [9]): 0.7; Ratio Ki (HEK293 [10]): 1.4; Ratio Ki (HEK293 [11]): 1.1; Ratio Ki (HEK293 [12]): 0.19; Ratio Ki (HEK293 [15]): 0.31; Ratio Ki (HEK293 [16]): 0.005; Ki (D(2) dopamine receptor [25]): 47 µM; Ki (D(3) dopamine receptor [29]): 12 µM; Ki (D(3) dopamine receptor [31]): 1600 nM; Ki (D(3) dopamine receptor [34]): 2500 nM; Ki (D(3) dopamine receptor [35]): 46 nM
2 | COc1ccccc1N1CCN(CCCNC(=O)c2cnn3ccccc23)CC1 | – | – | – | – | – | – | – | – | – | 720 | 450 | 390 | 110 | 83 | 1.6 | 69 | – | – | – | – | –
3 | Clc1ccc(N2CCN(CCCCCc3cc4ccccn4n3)CC2)cc1 | 3.3 | 4.9 | 2.1 | 0.74 | 2.4 | 5.1 | 0.43 | 3.5 | 220 | – | 740 | – | 1100 | 470 | 170 | – | 220 | 1900 | 530 | 1100 | Ratio Ki (HEK293 [11]): 8.8; Ki (D(2) dopamine receptor [36]): 160 nM; Ki (D(3) dopamine receptor [37]): 370 nM; Ki (D(4) dopamine receptor [38]): 46 nM
4 | CSc1ccccc1N1CCN(CCCCNC(=O)c2cc3ccccn3n2)CC1 | 3.4 | 1.8 | 0.7 | 0.3 | 36 | 80 | 46 | 0.25 | 37 | 1300 | 130 | 120 | 65 | – | 11 | 160 | 160 | 230 | 33 | 18 | Ki (D(4) dopamine receptor [1]): 310 nM; Ratio Ki (HEK293 [2]): 34; Ratio Ki (HEK293 [4]): 3; Ratio Ki (HEK293 [7]): 3.4; Ratio Ki (HEK293 [9]): 4.3; Ratio Ki (HEK293 [12]): 66; Ratio Ki (HEK293 [15]): 1.5; Ratio Ki (HEK293 [16]): 1.3; Ki (D(2) dopamine receptor [36]): 16 nM; Ki (D(3) dopamine receptor [37]): 0.35 nM; Ki (D(4) dopamine receptor [38]): 65 nM; Ki (D(2) dopamine receptor [25]): 0.13 µM; Ki (D(3) dopamine receptor [29]): 0.0005 µM; Ki (D(3) dopamine receptor [31]): 58 nM; Ki (D(3) dopamine receptor [34]): 40 nM; Ki (D(3) dopamine receptor [35]): 0.76 nM
5 | COc1ccccc1N1CCN(CCCCNC(=O)c2cc3ccccn3n2)CC1 | – | – | – | – | – | – | – | – | – | 3500 | 920 | 940 | 220 | 120 | 21 | 340 | – | – | – | – | –
